Converted amounts (≈) assume the structure as drawn. The source made the active and inactive calls. The calls are words filed in the database; no cut-off is given here.
Key:
[1] = system: Mycobacterium tuberculosis; experiment: Antitubercular activity against Mycobacterium tuberculosis H37Rv assessed as inhibition of bacterial growth incubated for 7 days by REMA method; type: functional
[2] = Half life in human liver microsomes at 1 uM preincubated with NADP+ for 5 mins prior to compound addition by HPLC-MRM-MS analysis; type: ADME, Microsome
Outline: (§1)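 Pooled HLM at 1 mg/mL protein in 100 mM PBS pH 7.4 with an NADPH-regenerating mix: G6P 10 mM, NADP+ 2 mM, MgCl2 5 mM, G6PDH 1.5 U/mL (stock concentrations). Pre-incubated 5 min at 37 °C, then compound added to 1 μM final (1% DMSO).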

[3] = Drug metabolism in human liver microsomes assessed as retention time of 5-(2-((3-hydroxy-4-methylphenyl)amino)thiazol-4-yl)-N-(pyridin-2-yl)isoxazole-3-carboxamide at 250 nM by HPLC-MS/MS analysis; type: ADME, Microsome; details: 0.25 µM
Outline: (§2)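 Spiking: 10 μL HLM incubate was diluted with 90 μL ACN alone or with 250 nM of each synthetic hydroxylated standard in ACN. After centrifugation, HPLC-MS/MS retention times were compared for co-elution with the metabolites.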

[4] = Drug metabolism in human liver microsomes assessed as retention time of 5-(2-((4-(hydroxymethyl)phenyl)amino)thiazol-4-yl)-N-(pyridin-2-yl)isoxazole-3-carboxamide at 250 nM by HPLC-MS/MS analysis; type: ADME, Microsome; details: 0.25 µM; outline: as §2
[5] = Drug metabolism in human liver microsomes assessed as 5-(2-((3-hydroxy-4-methylphenyl)amino)thiazol-4-yl)-N-(pyridin-2-yl)isoxazole-3-carboxamide formation at 100 uM measured after 180 mins by HR-MS analysis; type: ADME, Microsome; details: 3 h
Outline: (§3)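 Metabolite ID: test compound at 100 μM initial concentration in pooled HLM incubates. Aliquots were taken at start and after 180 min, quenched with ACN, centrifuged and analysed by full-scan LC-HR-MS (Orbitrap, ESI+ and ESI−, resolution 15000). Data-dependent CID MS/MS was acquired at 30–35 V.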

Mycobacterium marinum [6] = experiment: Antitubercular activity against Mycobacterium marinum ATCC BAA-535 assessed as inhibition of bacterial growth measured after 3 weeks by broth microdilution method; type: functional; details: ATCC BAA-535, 504 h
[7] = Drug metabolism in human liver microsomes assessed as 5-(2-((4-(hydroxymethyl)phenyl)amino)thiazol-4-yl)-N-(pyridin-2-yl)isoxazole-3-carboxamide formation at 100 uM measured after 180 mins by HR-MS analysis; type: ADME, Microsome; details: 3 h; outline: as §3
[8] = Cytotoxicity against human THP-1 cells assessed as reduction in cell viability measured after 72 hrs by MTT assay; type: toxicity, cell-based
Outline: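 THP-1 monocytes were differentiated to macrophages with PMA 100 ng/mL for 72 h. They were then exposed to compounds at 1, 10, 50 and 100 μM for 72 h, each tested twice. MTT at 1 mg/mL in RPMI with 5% FBS was added for 2 h at 37 °C; formazan was dissolved in DMSO and read at 570 nm. Viability is given as % of control; IC50 from non-linear regression.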

[9] = Drug metabolism in human liver microsomes assessed as retention time of metabolite with molecular mass [M+30] at 250 nM by HPLC-MS/MS analysis; type: ADME, Microsome; details: 0.25 µM
Mycobacterium avium [10] = experiment: Antitubercular activity against Mycobacterium avium 11 assessed as inhibition of bacterial growth upto 100 uM measured after 4 days by broth microdilution method; type: functional, organism-based; details: time 4.0 day
Outline: (§4)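 Twofold serial dilutions inoculated at OD600 0.05; incubated at 37 °C, shaking at 110 rpm, for 3 days (M. abscessus Bamboo) or 4 days (M. avium 11). […] Clarithromycin positive control; data representative of two independent replicates.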

[11] = system: Mycobacteroides abscessus; experiment: Antitubercular activity against Mycobacterium abscessus Bamboo assessed as inhibition of bacterial growth upto 100 uM measured after 3 days by broth microdilution method; type: functional, organism-based; details: time 3.0 day; outline: as §4
[12] = Metabolic stability of the compound in human liver microsomes assessed as parent residual fraction at 1 uM preincubated with NADP+ for 5 mins prior to compound addition by HPCLC-MRM-MS analysis; type: ADME, Microsome; details: read-out: Stability; outline: as §1
[13] = system: Mycobacteroides abscessus; experiment: Antitubercular activity against Mycobacterium abscessus Bamboo assessed as inhibition of bacterial growth at 100 uM measured after 3 days by broth microdilution method; type: functional; details: 72 h, time 3 day; outline: as §4
Mycobacterium avium [14] = experiment: Antitubercular activity against Mycobacterium avium 11 assessed as inhibition of bacterial growth at 100 uM measured after 4 days by broth microdilution method; type: functional; details: Mycobacterium avium, 11, 96 h, time 4 day
Mycobacterium marinum [15] = details: ATCC BAA-535, time 3.0 weeks
[16] = Toxicity in Zebrafish infected with Mycobacterium marinum assessed as enlarged heart at 6 to 8 ng. iv; parameters: species or system Danio rerio; details: in vivo, dose 6-8 ng
[17] = Drug metabolism in human liver microsomes assessed as 5-(2-((3-hydroxy-4-methylphenyl)amino)thiazol-4-yl)-N-phenylisoxazole-3-carboxamide formation at 100 uM measured after 180 mins by HR-MS analysis; type: ADME, Microsome; details: 3 h; outline: as §3
[18] = Drug metabolism in human liver microsomes assessed as 5-(2-((4-(hydroxymethyl)phenyl)amino)thiazol-4-yl)-N-phenylisoxazole-3-carboxamide formation at 100 uM measured after 180 mins by HR-MS analysis; type: ADME, Microsome; details: 3 h; outline: as §3
[19] = Drug metabolism in human liver microsomes assessed as retention time of 5-(2-((4-(hydroxymethyl)phenyl)amino)thiazol-4-yl)-N-phenylisoxazole-3-carboxamide at 250 nM by HPLC-MS/MS analysis; type: ADME, Microsome; details: 0.25 µM; outline: as §2
Mycobacterium marinum [20] = experiment: Antitubercular activity against mCherry-labeled Mycobacterium marinum infected in Zebra fish larvae assessed as reduction in granuloma formation at 6 to 8 ng, iv; type: functional, organism-based; details: dose 6-8 ng
[21] = Drug metabolism in human liver microsomes assessed as retention time of 5-(2-((3-hydroxy-4-methylphenyl)amino)thiazol-4-yl)-N-phenylisoxazole-3-carboxamide at 250 nM by HPLC-MS/MS analysis; type: ADME, Microsome; details: 0.25 µM; outline: as §2
[22] = Toxicity in Zebrafish infected with Mycobacterium marinum assessed as enlarged yolk sac area at 6 to 8 ng. iv; parameters: species or system Danio rerio; details: in vivo, dose 6-8 ng
[23] = Mycobacterium tuberculosis, H37Rv, 168 h, time 7 day, read-out: MIC90

Row | Structure (SMILES) | MIC90 [1, 23] [µg/mL] | IC50 at 72 h [8] [µg/mL] | Activity (Mycobacterium avium [10]) | Activity [11] | further results
1 | Cc1ccc(Nc2nc(-c3cc(C(=O)Nc4ccc(O)cc4)no3)cs2)cc1O | 5 (≈ 12.2 µM) |  |  |  | t1/2 [2]: 19 min
2 | Cc1ccc(Nc2nc(-c3cc(C(=O)Nc4ccccn4)no3)cs2)cc1 | 0.5 (≈ 1.32 µM) | 22 (≈ 58.3 µM) |  |  | Retention_time [3]: 23.73 min; t1/2 [2]: 16 min; Retention_time [4]: 21.01 min; Drug metabolism [5]: Metabolite_Detected; MIC90 (Mycobacterium marinum [6]): 0.5 µg/mL (≈ 1.32 µM); Drug metabolism [7]: Metabolite_Detected; Retention_time [9]: 21.97 min
3 | Cc1ccc(Nc2nc(-c3cc(C(=O)Nc4cccc(F)c4)no3)cs2)cc1 | 2.5 (≈ 6.34 µM) |  | inactive | inactive | 
4 | Cc1ccc(Nc2nc(-c3cc(C(=O)Nc4ccsc4)no3)cs2)cc1 | 1 (≈ 2.61 µM) | > 100 |  |  | MIC90 (Mycobacterium marinum [6]): 1 µg/mL (≈ 2.61 µM)
5 | Cc1ccc(Nc2nc(-c3cc(C(=O)Nc4cccc(C)c4)no3)cs2)cc1 | 0.5 (≈ 1.28 µM) | 10.7 (≈ 27.4 µM) | inactive | inactive | 
6 | O=C(Nc1ccccc1)c1cc(-c2csc(Nc3ccc(C(F)(F)F)cc3)n2)on1 | > 20 |  |  |  | remaining at 1 µM [12]: 71%
7 | Cc1cc(C)cc(Nc2nc(-c3cc(C(=O)Nc4ccccc4)no3)cs2)c1 | 1 (≈ 2.56 µM) | 70.9 (≈ 182 µM) | inactive | inactive | 
8 | Cc1ccc(Nc2nc(-c3cc(C(=O)Nc4ccc(F)cc4)no3)cs2)cc1 | 1 (≈ 2.54 µM) | 46.8 (≈ 119 µM) | inactive | inactive | 
9 | O=C(Nc1ccccn1)c1cc(-c2csc(Nc3ccccc3)n2)on1 | > 20 |  |  |  | inhibition at 100 µM [13]: 50%; t1/2 [2]: 66 min; inhibition at 100 µM (Mycobacterium avium [14]): 50%
10 | O=C(Nc1ccccc1)c1cc(-c2csc(Nc3cc(Cl)c(Cl)c(Cl)c3)n2)on1 | > 20 |  |  |  | remaining at 1 µM [12]: 101%
11 | O=C(Nc1ccccc1)c1cc(-c2csc(Nc3ccc(Cl)cc3)n2)on1 | 1.25 (≈ 3.15 µM) | > 100 |  |  | t1/2 [2]: 59 min; MIC90 (Mycobacterium marinum [6]): 2 µg/mL (≈ 5.04 µM)
12 | O=C(Nc1ccccn1)c1cc(-c2csc(Nc3ccc(C(F)(F)F)cc3)n2)on1 | > 20 |  |  |  | remaining at 1 µM [12]: 85%
13 | Cc1ccc(Nc2nc(-c3cc(C(=O)Nc4ccccc4C)no3)cs2)cc1 | 1 (≈ 2.56 µM) | 63.7 (≈ 163 µM) | inactive | inactive | 
14 | Cc1ccc(Nc2nc(-c3cc(C(=O)Nc4ccc(O)cc4)no3)cs2)cc1 | 0.5 (≈ 1.27 µM) | 79.1 (≈ 202 µM) | inactive | inactive | MIC90 (Mycobacterium marinum [6]): 1 µg/mL (≈ 2.55 µM)
15 | Cc1ccc(Nc2nc(-c3cc(C(=O)Nc4cccc(C)n4)no3)cs2)cc1 |  | 66.8 (≈ 171 µM) |  |  | MIC90 (Mycobacterium marinum [6]): 1 µg/mL (≈ 2.55 µM)
16 | O=C(Nc1ccccc1)c1cc(-c2csc(Nc3ccccc3)n2)on1 | 1.25 (≈ 3.45 µM) | 11.9 (≈ 32.8 µM) |  |  | inhibition at 100 µM [13]: 50%; t1/2 [2]: 43 min; inhibition at 100 µM (Mycobacterium avium [14]): 50%
17 | O=C(Nc1ccccn1)c1cc(-c2csc(Nc3cc(Cl)c(Cl)c(Cl)c3)n2)on1 | > 20 |  |  |  | remaining at 1 µM [12]: 102%
18 | O=C(Nc1cccc(O)c1)c1cc(C(=O)Nc2nc3ccccc3s2)on1 |  |  |  |  | MIC90 (Mycobacterium marinum [15]): inactive; MIC90 ([1]; time 7.0 day): inactive
19 | Cc1ccc(Nc2nc(-c3cc(C(=O)Nc4ccccc4)no3)co2)cc1 | 1 (≈ 2.77 µM) | > 100 | inactive | inactive | 
20 | Cc1ccc(Nc2nc(-c3cc(C(=O)Nc4ccncc4)no3)cs2)cc1 | 1 (≈ 2.65 µM) | 29.9 (≈ 79.2 µM) | inactive | inactive | 
21 | Nc1nc(-c2cc(C(=O)Nc3ccccc3)no2)cs1 | > 20 |  |  |  | remaining at 1 µM [12]: 97%
22 | Nc1nc(-c2cc(C(=O)Nc3ccccn3)no2)cs1 | > 20 |  |  |  | remaining at 1 µM [12]: 96%
23 | Cc1cccc(NC(=O)c2cc(C(=O)Nc3nc4ccccc4s3)on2)c1 |  |  |  |  | MIC90 (Mycobacterium marinum [15]): inactive; MIC90 ([1]; time 7.0 day): inactive
24 | O=C(Nc1ccccn1)c1cc(C(=O)Nc2nc3ccccc3s2)on1 |  |  |  |  | MIC90 (Mycobacterium marinum [15]): inactive; MIC90 ([1]; time 7.0 day): inactive
25 | O=C(Nc1ccccc1)c1cc(-c2csc(Nc3cccc(O)c3)n2)on1 | 5 (≈ 13.2 µM) |  |  |  | t1/2 [2]: 34 min
26 | Cc1ccc(Nc2nc(-c3cc(C(=O)Nc4cc(C)ccn4)no3)cs2)cc1 | 1 (≈ 2.55 µM) | 86.3 (≈ 220 µM) |  |  | inhibition at 100 µM [13]: 50%; inhibition at 100 µM (Mycobacterium avium [14]): 50%
27 | O=C(Nc1ccccc1)c1cc(C(=O)Nc2nc3ccccc3s2)on1 |  |  |  |  | MIC90 (Mycobacterium marinum [15]): inactive; MIC90 ([1]; time 7.0 day): inactive
28 | Cc1ccc(Nc2nc(-c3cc(C(=O)Nc4cccc(O)c4)no3)cs2)cc1 | 0.5 (≈ 1.27 µM) | 48.7 (≈ 124 µM) | inactive | inactive | 
29 | Cc1ccc(Nc2nc(-c3cc(C(=O)Nc4ccccn4)no3)cs2)cc1O | 5 (≈ 12.7 µM) | > 100 | inactive | inactive | 
30 | Cc1ccc(Nc2nc(-c3cc(C(=O)Nc4ccccc4)no3)cs2)cc1 | 1 (≈ 2.66 µM) | 88 (≈ 234 µM) |  |  | Activity [16]: Toxic; Drug metabolism [17]: Metabolite_Detected; Drug metabolism [18]: Metabolite_Detected; t1/2 [2]: 35 min; Retention_time [19]: 22.95 min; MIC90 (Mycobacterium marinum [6]): 0.5 µg/mL (≈ 1.33 µM); Activity (Mycobacterium marinum [20]): Active; Retention_time [21]: 25.44 min; Activity [22]: Toxic; Retention_time [9]: 23.65 min

Source: ChEMBL document CHEMBL5335768, “Expanding the knowledge around antitubercular 5-(2-aminothiazol-4-yl)isoxazole-3-carboxamides: Hit-to-lead optimization and release of a novel antitubercular chemotype via scaffold derivatization” (Eur J Med Chem, 2023)
